# Screening data deposited in PubChem by Broad Institute.
# IDH1 R132H inh: blocks human IDH1 R132H reductase activity. 70,000 tested, 0.18% active. inhibition, % at 10 µM. diaphorase/resazurin fluorescence, 60 min; in the data active = inhibition above about 34%; inconclusive = no clear call, values can overlap the other calls; inactive = below about 11%;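 note: 0% = DMSO and 100% = no enzyme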
# KDM4C inh: KDM4C (human) demethylase inhibition. Q9H3R0. GST-KDM4C 2-372, H3K9me3 peptide, LANCE TR-FRET. inhibition, % at 12.5 µM. 96,000 tested, 0.15% active;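 active = mean replicate inhibition above about 25%, with at least 55% of replicates also reaching it, limit read from the data, passing the limit was not always enough; inconclusive = only one of those two conditions met; inactive = neither condition met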
# Target sequence (Q9H3R0 2-372 limits assumed): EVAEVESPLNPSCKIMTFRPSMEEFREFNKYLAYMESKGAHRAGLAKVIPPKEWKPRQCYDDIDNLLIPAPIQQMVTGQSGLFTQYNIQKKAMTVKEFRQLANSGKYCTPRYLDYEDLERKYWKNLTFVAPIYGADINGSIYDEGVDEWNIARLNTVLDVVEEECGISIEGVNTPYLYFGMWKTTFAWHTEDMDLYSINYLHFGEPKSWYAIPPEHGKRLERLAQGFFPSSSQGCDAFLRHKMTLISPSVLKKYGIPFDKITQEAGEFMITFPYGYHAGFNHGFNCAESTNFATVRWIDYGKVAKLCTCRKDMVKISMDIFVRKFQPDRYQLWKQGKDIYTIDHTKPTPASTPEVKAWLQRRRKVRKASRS
#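 Material: GST-tagged GASC-1 (JMJD2C) catalytic fragment, aa 2-372 / Quantity: enzyme final amount 10 nM / Medium: HEPES buffer, pH 7.5, plus ascorbate / Doses: one test concentration per compound / Incubation: 30 min reaction, 60 min detection, RT / Measured by: LANCE TR-FRET / Read-out: inhibition from TR-FRET ratio decrease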
# T cruzi growth-1: blocks T. cruzi growth in NIH3T3 culture; T. cruzi beta-gal in NIH3T3, GalScreen luminescence, 90 h; inhibition, % at 8.34 µM; 77,000 tested, 5.9% active; AID 624255;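 active = mean inhibition above about 93%, with at least 55% of replicates each passing it, limit read from the data, passing the limit was not always enough; inconclusive = only one of those two conditions holds; inactive = neither condition holds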
# Pf Dd2 growth: P. falciparum Dd2 growth inhibition; 94,000 tested, 2.3% active; SYBR Green, 72 h; stronger effect = lower value; activity change, % at 10 µM; in the data active = activity change below about -80%; inconclusive = no clear call, values can overlap the other calls
# T cruzi growth-2: Trypanosoma cruzi proliferation inhibition. shares compounds with T cruzi growth-1. T. cruzi beta-gal in NIH3T3, GalScreen luminescence, 90 h. inhibition, % at 8.35 µM. 5,600 tested, 72% active;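 active = mean replicate inhibition above about 95% and at least 55% of replicates individually reaching it, limit read from the data; inconclusive = only one of the two criteria is met; inactive = neither criterion is met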
# T cruzi growth-3: Trypanosoma cruzi proliferation inhibition. shares compounds with T cruzi growth-1. T. cruzi beta-gal in NIH3T3, GalScreen luminescence, 90 h. inhibition, % at 2.09 µM. 5,600 tested, 21% active. AID 651740;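 active = mean inhibition above about 95%, with at least 55% of replicates also reaching it, limit read from the data; inconclusive = meets just one of the two conditions; inactive = meets neither condition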;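 note: plate controls were neutral control median for no effect and positive control median for full effect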
# NIH3T3 tox: cytotoxicity in mouse NIH/3T3 fibroblasts; shares compounds with T cruzi growth-1; NIH/3T3 viability, CellTiter-Glo ATP luminescence, 90 h; cytotoxicity (signal decrease), % at 8.35 µM; 5,600 tested, 14% active; AID 651742;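 active = mean signal decrease across replicates above about 35% based on untreated-well scatter, with enough replicates individually passing, limit read from the data; inconclusive = no rule stated though some were filed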;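 note: 0% = median of neutral control wells and 100% = median of positive control wells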
# NIH3T3 tox 2: kills mouse NIH/3T3 fibroblasts; 5,600 tested, 56% active; NIH/3T3 viability, CellTiter-Glo ATP luminescence, 90 h; inhibition, % at 24.9 µM; AID 651744; shares compounds with T cruzi growth-1;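 active = mean loss of cell viability signal at or above a set limit, and enough replicates individually reaching it; inconclusive = meets only the mean limit or only the replicate share; inactive = meets neither condition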;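 note: 0% = median of neutral control wells and 100% = median of positive control wells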
# The depositor's hits bear a star; ? = inconclusive; . = no result given; + = active, no number. Rows were chosen to be rich in hits. Some 5.8% of all compounds tested hit in one or more screens of this group.
SMILES,IDH1 R132H inh,KDM4C inh,T cruzi growth-1,Pf Dd2 growth,T cruzi growth-2,T cruzi growth-3,NIH3T3 tox,NIH3T3 tox 2
COc1ccc(S(=O)(=O)Nc2ccc3c(c2)C(=O)N([C@H](C)CO)C[C@H](C)[C@H](CN(C)S(=O)(=O)c2ccc(OC)cc2)OCCCC[C@H](C)O3)cc1,0,0,100*,-58,109*,64,2,9
CCCN1C[C@H](C)[C@H](OC)CN(C)C(=O)c2ccc(NS(=O)(=O)c3ccccc3)cc2OC[C@H]1C,0,0,-24,21,.,.,.,.
COc1cccc(C#Cc2ccc([C@@H]3[C@@H](C#N)N(C(=O)C4CCCC4)[C@H]3CO)cc2)c1,.,4,.,-70,.,.,.,.
C[C@H]1CCCCO[C@H](CN(C)Cc2ccc(C(=O)O)cc2)[C@@H](C)CN([C@@H](C)CO)C(=O)c2cc(NC(=O)Nc3ccc4c(c3)OCO4)ccc2O1,.,1,7,19,.,.,.,.
C[C@@H]1CCCCO[C@H](CN(C)C(=O)Nc2ccc(C(F)(F)F)cc2)[C@@H](C)CN([C@H](C)CO)C(=O)c2cc(NC(=O)Nc3ccc(F)cc3)ccc2O1,0,0,?,-23,.,.,.,.
Cc1ccc(-c2ccc3c(c2)O[C@H](CN(C)Cc2ccncc2)[C@@H](C)CN([C@H](C)CO)S3(=O)=O)cc1,0,0,122*,-90*,99*,103*,75*,105*
COc1cccc(-c2ccc([C@H]3[C@@H](CO)N4CCCCN(S(=O)(=O)c5cccs5)C[C@H]34)cc2)c1,.,-1,41,-55,.,.,.,.
Cc1ccc(S(=O)(=O)N(C)C[C@@H]2OCCCC[C@H](C)Oc3ccc(NS(=O)(=O)c4ccccc4)cc3C(=O)N([C@H](C)CO)C[C@@H]2C)cc1,.,0,?,-59,.,.,.,.
CCCNC(=O)N(C)C[C@H]1Oc2cc(C#CCC(C)C)ccc2S(=O)(=O)N([C@@H](C)CO)C[C@@H]1C,-3,-2,106*,-27,100*,31,16,28*
CC1(C)CC[C@@]2(C(=O)O)C(C1)C1=CCC3[C@@]4(C)CC[C@H](O[C@@H]5O[C@H](C(=O)O)[C@@H](O[C@H]6OC[C@](O)(CO)[C@H]6O)[C@H](O)[C@H]5O)C(C)(C)C4CC[C@@]3(C)[C@]1(C)C[C@H]2O (some centres undefined),0,.,.,.,.,.,.,.
N#Cc1ccc(-c2ccc3c(c2)[C@H]2[C@H](CCN2C(=O)Cc2ccccc2)[C@@H](CO)N3)cc1,.,-4,81,-23,.,.,.,.
CCCNC(=O)[C@@H]1[C@@H](CO)[C@@H]2Cn3c(ccc(-c4ccccc4)c3=O)[C@@H]2N1C(=O)C1CCC1,.,1,102*,-1,16,19,-18,2
C[C@@H]1CN([C@H](C)CO)C(=O)c2cccc(NC(=O)Nc3ccc(F)cc3)c2O[C@H]1CN(C)Cc1ccc(Oc2ccccc2)cc1,.,-1,115*,-11,101*,84,1,46*
COc1ccc2c3c([nH]c2c1)[C@@H](CO)N(Cc1cccnc1)CC31CCN(C(=O)c2cccnc2)CC1,.,0,.,-16,.,.,.,.
COc1ccc(NC(=O)Nc2ccc3c(c2)C(=O)N([C@@H](C)CO)C[C@@H](C)[C@H](CN(C)Cc2ccc(Cl)c(Cl)c2)OCCCC[C@@H](C)O3)cc1,2,-1,126*,-70,100*,117*,20,31
N#C[C@@H]1[C@H](c2ccc(-c3cccc(F)c3)cc2)[C@H](CO)N1C(=O)NC1CCCC1,.,-1,97*,-77,109*,104*,17,27
Cc1ccc(S(=O)(=O)Nc2ccc3c(c2)C(=O)N([C@H](C)CO)C[C@H](C)[C@H](CN(C)CC2CC2)OCCCC[C@H](C)O3)cc1,.,-1,?,-28,?,48,-15,13
CC(C)C#Cc1ccc([C@@H]2[C@@H](CO)N(C(=O)C3CCC3)[C@H]2C#N)cc1,.,0,100*,-8,100*,69,2,31*
C[C@H](CO)N1C[C@H](C)[C@@H](CN(C)S(=O)(=O)c2ccccc2F)Oc2ncc(/C=C/c3ccccc3)cc2C1=O,0,-4,126*,-72,101*,55,25,26
C[C@H]1CN([C@@H](C)CO)S(=O)(=O)c2ccc(C#CCN(C)C)cc2O[C@@H]1CN(C)Cc1ccccn1,0,1,101*,-51,97*,99*,4,12
COc1cccc(-c2ccc([C@H]3[C@H](C#N)N(C(=O)Cc4ccncc4)[C@H]3CO)cc2)c1,.,0,?,?,102*,58,13,52*
Cc1cccc(S(=O)(=O)N2CCCCN3[C@H](CO)[C@H](c4ccc(-c5ccccc5)cc4)[C@@H]3C2)c1,.,.,116*,10,98*,80,-10,51*
O=C(c1ccncc1)N1CCCCN2[C@H](C1)[C@H](c1ccc(-c3ccccc3)cc1)[C@@H]2CO,.,0,0,35,.,.,.,.
O=C(CN1CCOCC1)N1CCCCN2[C@H](C1)[C@H](c1ccc(C#Cc3ccccc3)cc1)[C@@H]2CO,.,1,78,9,.,.,.,.
C[C@H]1CCCCO[C@@H](CN(C)C(=O)c2ccccc2)[C@@H](C)CN([C@@H](C)CO)C(=O)c2cc(NC(=O)Nc3ccc(F)cc3)ccc2O1,1,-3,?,-68,115*,12,3,15
C/C=C/c1ccc2c(c1)O[C@H](CN(C)Cc1cccnc1)[C@H](C)CN([C@H](C)CO)S2(=O)=O,0,-1,39,9,.,.,.,.
C[C@@H]1CCCCO[C@H](CN(C)C(=O)CCC(F)(F)F)[C@H](C)CN([C@@H](C)CO)C(=O)c2cc(NS(=O)(=O)c3ccc(Cl)cc3)ccc2O1,0,.,104*,-2,103*,68,11,72*
C[C@H](CO)N1C[C@H](C)[C@H](CN(C)Cc2ccc(-c3ccccc3)cc2)Oc2ccc(NC(=O)Nc3ccc4c(c3)OCO4)cc2CC1=O,2,-1,65,-5,.,.,.,.
Cc1ccc(S(=O)(=O)Nc2ccc3c(c2)C(=O)N([C@@H](C)CO)C[C@@H](C)[C@H](CN(C)Cc2ccccc2)O3)cc1,.,1,32,11,.,.,.,.
C[C@H]1CN([C@@H](C)CO)C(=O)Cc2cc(NC(=O)Cc3ccccc3)ccc2O[C@@H]1CN(C)Cc1ccc2c(c1)OCO2,0,2,102*,-44,108*,21,11,3
